According to PMC7498158 (Journal of Medicinal Chemistry, 2020):

Experiments:
Assay type in all cases: biochemical
[1] = molecular target: T1, mDAGLα (Mus musculus, UniProt Q6WQJ1); assay: gel-based ABPP, mouse brain membrane proteome; details: 10 μM
T1 sequence (Q6WQJ1 1-1044): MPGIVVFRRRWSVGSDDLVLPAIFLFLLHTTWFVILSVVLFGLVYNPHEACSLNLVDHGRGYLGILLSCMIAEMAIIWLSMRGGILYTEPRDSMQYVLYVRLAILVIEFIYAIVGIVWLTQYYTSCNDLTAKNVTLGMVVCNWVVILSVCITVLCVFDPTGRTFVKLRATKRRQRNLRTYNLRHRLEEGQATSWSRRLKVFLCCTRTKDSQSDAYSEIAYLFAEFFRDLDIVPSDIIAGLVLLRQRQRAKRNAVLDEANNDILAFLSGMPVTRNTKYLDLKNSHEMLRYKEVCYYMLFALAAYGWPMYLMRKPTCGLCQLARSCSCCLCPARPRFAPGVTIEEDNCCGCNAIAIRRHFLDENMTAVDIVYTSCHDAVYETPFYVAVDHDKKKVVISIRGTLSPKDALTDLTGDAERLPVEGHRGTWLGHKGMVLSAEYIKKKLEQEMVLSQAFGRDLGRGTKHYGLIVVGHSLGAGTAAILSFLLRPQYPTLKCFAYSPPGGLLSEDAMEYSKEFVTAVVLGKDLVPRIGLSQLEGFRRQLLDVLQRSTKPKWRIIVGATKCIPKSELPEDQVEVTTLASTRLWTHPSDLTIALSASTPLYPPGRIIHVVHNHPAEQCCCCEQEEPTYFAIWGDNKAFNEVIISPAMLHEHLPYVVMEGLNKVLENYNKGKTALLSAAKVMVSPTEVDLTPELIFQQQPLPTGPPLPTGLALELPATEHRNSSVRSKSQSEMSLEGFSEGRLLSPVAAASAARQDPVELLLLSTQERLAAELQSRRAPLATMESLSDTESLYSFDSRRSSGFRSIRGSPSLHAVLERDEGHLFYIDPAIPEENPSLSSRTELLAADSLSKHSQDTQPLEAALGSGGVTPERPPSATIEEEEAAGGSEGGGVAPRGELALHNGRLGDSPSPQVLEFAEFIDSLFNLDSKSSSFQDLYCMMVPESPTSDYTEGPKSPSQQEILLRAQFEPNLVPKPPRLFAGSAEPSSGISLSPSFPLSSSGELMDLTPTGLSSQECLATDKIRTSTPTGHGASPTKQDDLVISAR
Procedure, shortened: (§1)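 Mouse brain was dounce-homogenized in 20 mM HEPES pH 7.2 with DTT, MgCl2 and benzonase. The membrane pellet from ultracentrifugation (100,000g, 45 min, 4 °C) was used at 2 μg/μL. It was preincubated with test compound in DMSO (30 min, rt), then labeled with MB064 (250 nM) or FP-TAMRA (500 nM) for 15 min at rt. Samples ran on 10% SDS-PAGE; fluorescence was normalized to Coomassie staining.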

[2] = molecular target: T2, mFAAH (Mus musculus, UniProt O08914); assay: gel-based ABPP, mouse brain membrane proteome; details: 10 μM
T2 sequence (O08914 1-579): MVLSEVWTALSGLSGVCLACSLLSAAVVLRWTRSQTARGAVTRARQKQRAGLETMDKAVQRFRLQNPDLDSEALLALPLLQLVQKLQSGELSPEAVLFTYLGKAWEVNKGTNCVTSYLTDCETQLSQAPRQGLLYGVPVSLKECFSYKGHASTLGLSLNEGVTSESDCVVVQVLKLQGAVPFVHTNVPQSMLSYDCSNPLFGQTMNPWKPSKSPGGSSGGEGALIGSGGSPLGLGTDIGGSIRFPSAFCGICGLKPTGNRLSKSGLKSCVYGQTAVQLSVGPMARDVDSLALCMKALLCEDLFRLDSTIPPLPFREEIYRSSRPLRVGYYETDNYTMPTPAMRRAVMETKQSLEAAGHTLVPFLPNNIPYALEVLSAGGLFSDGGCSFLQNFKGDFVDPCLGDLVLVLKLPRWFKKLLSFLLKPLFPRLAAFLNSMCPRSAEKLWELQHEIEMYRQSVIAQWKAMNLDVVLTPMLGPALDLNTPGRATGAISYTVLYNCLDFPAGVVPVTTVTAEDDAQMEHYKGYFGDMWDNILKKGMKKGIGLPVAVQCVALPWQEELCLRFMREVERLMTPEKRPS
Procedure, shortened: as §1

[3] = molecular target: hNAPE-PLD (Homo sapiens, UniProt Q6IQ20); assay: NAPE-PLD surrogate substrate; details: 10 μM
[4] = molecular target: T3, mABHD6 (Mus musculus, UniProt Q8R2Y0); assay: gel-based ABPP, mouse brain membrane proteome; details: 10 μM
T3 sequence (Q8R2Y0 1-336): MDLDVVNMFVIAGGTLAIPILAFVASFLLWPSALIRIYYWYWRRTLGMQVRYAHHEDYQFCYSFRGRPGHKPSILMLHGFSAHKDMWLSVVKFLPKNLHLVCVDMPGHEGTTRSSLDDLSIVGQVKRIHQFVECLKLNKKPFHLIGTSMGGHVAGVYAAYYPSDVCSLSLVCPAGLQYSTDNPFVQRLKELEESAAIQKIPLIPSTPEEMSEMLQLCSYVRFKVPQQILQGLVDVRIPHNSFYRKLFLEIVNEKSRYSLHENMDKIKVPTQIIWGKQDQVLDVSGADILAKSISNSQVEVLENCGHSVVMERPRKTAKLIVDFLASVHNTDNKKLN
Procedure, shortened: as §1

[5] = molecular target: T4, PLAAT4 (Homo sapiens, UniProt Q9UL19)
T4 sequence (Q9UL19 1-164): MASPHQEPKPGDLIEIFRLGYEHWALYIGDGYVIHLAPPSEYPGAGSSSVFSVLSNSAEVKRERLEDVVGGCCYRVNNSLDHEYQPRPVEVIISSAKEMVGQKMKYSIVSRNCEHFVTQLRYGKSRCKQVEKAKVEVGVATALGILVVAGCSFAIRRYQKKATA
Procedure, shortened: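 Human PLAAT cDNA (C-terminal FLAG, pcDNA3.1) was PEI-transfected into HEK293T; cytosol came from a 100,000g spin. Cytosol was preincubated with test compound (30 min, rt), then MB064 (20 min, rt). Conditions: PLAAT2 0.25 μg/μL, 250 nM; PLAAT3 0.5 μg/μL, 250 nM; PLAAT4/5 1 μg/μL, 500 nM. In-gel fluorescence was normalized to Coomassie, in triplicate. Single-concentration screen or IC50 from dose–response curves.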

Chain of hNAPE-PLD (Q6IQ20 whole entry): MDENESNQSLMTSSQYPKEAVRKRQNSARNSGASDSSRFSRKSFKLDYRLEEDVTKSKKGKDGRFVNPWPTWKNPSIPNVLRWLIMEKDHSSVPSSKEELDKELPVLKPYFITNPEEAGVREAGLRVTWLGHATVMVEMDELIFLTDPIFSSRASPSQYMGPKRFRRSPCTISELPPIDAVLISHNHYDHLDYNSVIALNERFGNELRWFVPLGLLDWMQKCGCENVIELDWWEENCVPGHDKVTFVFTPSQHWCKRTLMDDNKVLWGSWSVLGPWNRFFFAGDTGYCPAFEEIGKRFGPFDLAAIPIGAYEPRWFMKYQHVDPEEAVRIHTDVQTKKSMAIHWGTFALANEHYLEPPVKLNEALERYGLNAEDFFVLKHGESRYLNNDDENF

O=C(CCCc1ccccc1)C(=O)NCCc1ccc(Oc2ccccc2)cc1 [Compound 51, 2-Oxo-N-(4-phenoxyphenethyl)-5-phenylpentanamide]
inhibition of DAGLα (in words) [1]: not inhibited | inhibition of FAAH (in words) [2]: not inhibited | inhibition of NAPE-PLD (in words) [3]: not inhibited | inhibition of ABHD6 (in words) [4]: not inhibited | increase in activity/potency for PLAAT4 compared to 25 [5]: 10 fold
